{
  "source": "paper PMC7611434",
  "about": "(Bioorganic chemistry, 2020)",
  "key": {"[1]": {"system": "RUMH cells (renal cell carcinoma, c-MET-overexpressing)", "assay": "cytotoxicity assay", "format": "cell-based, human", "conditions": "for pIC50: read-out: IC50 cytotoxicity; for cytotoxic activity under hypoxia vs normoxia: 72 h, 1 % O2 vs 21 % O2", "in_short": "(§1)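 MTT (EZ4U) viability in H1993 or in-house-established RUMH cells in RPMI 1640 with 10% FCS. Cells were seeded at 3-6x10³/well and recovered 24 h, then given increasing concentrations of test compound (final DMSO <1%). Exposure was 24 h or 72 h at 21% O₂ (normoxia) or 1% O₂ (hypoxia). IC50 came from full dose-response curves; one representative experiment in triplicate, mean ± SD.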"}, "[2]": {"system": "H2228 cells (non-small cell lung cancer, ALK-dependent)", "assay": "cytotoxicity assay", "format": "cell-based, human", "conditions": "for cytotoxic activity under hypoxia vs normoxia: H2228, 72 h, 1 % O2 vs 21 % O2; for pIC50: read-out: IC50 cytotoxicity"}, "[3]": {"system": "H1993 cells (non-small cell lung cancer, c-MET-dependent)", "assay": "cytotoxicity assay", "format": "cell-based, human", "conditions": "for cytotoxic activity under hypoxia vs normoxia: H1993, 72 h, 1 % O2 vs 21 % O2; for pIC50: read-out: IC50 cytotoxicity", "in_short": "as §1"}, "solubility in PBS": {"assay": "solubility in PBS", "format": "physicochemical"}, "[4]": {"system": "H1993 tumor cell proliferation (Ki-67)", "assay": "H1993 xenograft, immunohistochemistry of Ki-67 and tumor histology", "format": "in vivo, SCID mice", "conditions": "24 h"}, "ERK 1/2 phosphorylation": {"system": "ERK 1/2 phosphorylation", "assay": "Western blot of ERK 1/2 phosphorylation in H1993 cells", "format": "cell-based, human", "conditions": "H1993, 24 h", "in_short": "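H1993 cells in RPMI 1640 with 10% FCS were plated at 8x10⁵ cells/dish and allowed 24 h recovery. They were exposed for 24 h to DMSO-diluted test compound (final DMSO <1%) at 21% or 1% O₂. Lysates were run on SDS-PAGE/PVDF and probed for p-ERK 1/2 (Thr202/Tyr204), ERK 1/2 and β-actin (all 1:1000), with HRP secondaries at 1:10000. Read-out: p-ERK/ERK ratio after β-actin normalisation.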"}, "[5]": {"target": "nitroreductase enzyme (E. coli) (Escherichia coli, UniProt P38489)", "sequence (P38489 whole entry)": "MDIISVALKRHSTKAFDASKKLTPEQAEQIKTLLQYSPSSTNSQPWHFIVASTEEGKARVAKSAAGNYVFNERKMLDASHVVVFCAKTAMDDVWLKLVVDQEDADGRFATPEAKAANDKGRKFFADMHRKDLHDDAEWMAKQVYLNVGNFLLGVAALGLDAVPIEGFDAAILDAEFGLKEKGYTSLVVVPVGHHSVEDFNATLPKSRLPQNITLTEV", "conditions": "nitroreductase + NADH, pH 7.4, 37 °C, HPLC; for conversion of prodrug by nitroreductase: after 10 min"}, "ALK": {"system": "ALK", "conditions": "cell-free kinase assay"}, "c-MET": {"system": "c-MET", "conditions": "cell-free kinase assay"}, "[6]": {"system": "HACAT (keratinocytes from human skin)", "assay": "cytotoxicity in non-malignant cells", "format": "cell-based", "conditions": "normoxic, 72 h", "in_short": "(§2)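 Non-malignant HACAT keratinocytes or HLF lung fibroblasts in RPMI 1640 with 10% FCS, under normoxia (37 °C, 21% O₂, 5% CO₂). Cells were seeded at 3-6x10³/well and recovered 24 h. They were then exposed for 72 h to increasing concentrations of test compound diluted from DMSO stock (final DMSO <1%). Viability was read by MTT (EZ4U), with IC50 fitted from full dose-response curves.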"}, "[7]": {"assay": "stability assay in buffer, medium and serum", "format": "in vitro ADME", "conditions": "pure serum (FCS), 37 °C, up to 72 h"}, "c-MET phosphorylation": {"target": "c-MET phosphorylation (Homo sapiens, UniProt P08581)", "sequence (P08581 25-1390)": "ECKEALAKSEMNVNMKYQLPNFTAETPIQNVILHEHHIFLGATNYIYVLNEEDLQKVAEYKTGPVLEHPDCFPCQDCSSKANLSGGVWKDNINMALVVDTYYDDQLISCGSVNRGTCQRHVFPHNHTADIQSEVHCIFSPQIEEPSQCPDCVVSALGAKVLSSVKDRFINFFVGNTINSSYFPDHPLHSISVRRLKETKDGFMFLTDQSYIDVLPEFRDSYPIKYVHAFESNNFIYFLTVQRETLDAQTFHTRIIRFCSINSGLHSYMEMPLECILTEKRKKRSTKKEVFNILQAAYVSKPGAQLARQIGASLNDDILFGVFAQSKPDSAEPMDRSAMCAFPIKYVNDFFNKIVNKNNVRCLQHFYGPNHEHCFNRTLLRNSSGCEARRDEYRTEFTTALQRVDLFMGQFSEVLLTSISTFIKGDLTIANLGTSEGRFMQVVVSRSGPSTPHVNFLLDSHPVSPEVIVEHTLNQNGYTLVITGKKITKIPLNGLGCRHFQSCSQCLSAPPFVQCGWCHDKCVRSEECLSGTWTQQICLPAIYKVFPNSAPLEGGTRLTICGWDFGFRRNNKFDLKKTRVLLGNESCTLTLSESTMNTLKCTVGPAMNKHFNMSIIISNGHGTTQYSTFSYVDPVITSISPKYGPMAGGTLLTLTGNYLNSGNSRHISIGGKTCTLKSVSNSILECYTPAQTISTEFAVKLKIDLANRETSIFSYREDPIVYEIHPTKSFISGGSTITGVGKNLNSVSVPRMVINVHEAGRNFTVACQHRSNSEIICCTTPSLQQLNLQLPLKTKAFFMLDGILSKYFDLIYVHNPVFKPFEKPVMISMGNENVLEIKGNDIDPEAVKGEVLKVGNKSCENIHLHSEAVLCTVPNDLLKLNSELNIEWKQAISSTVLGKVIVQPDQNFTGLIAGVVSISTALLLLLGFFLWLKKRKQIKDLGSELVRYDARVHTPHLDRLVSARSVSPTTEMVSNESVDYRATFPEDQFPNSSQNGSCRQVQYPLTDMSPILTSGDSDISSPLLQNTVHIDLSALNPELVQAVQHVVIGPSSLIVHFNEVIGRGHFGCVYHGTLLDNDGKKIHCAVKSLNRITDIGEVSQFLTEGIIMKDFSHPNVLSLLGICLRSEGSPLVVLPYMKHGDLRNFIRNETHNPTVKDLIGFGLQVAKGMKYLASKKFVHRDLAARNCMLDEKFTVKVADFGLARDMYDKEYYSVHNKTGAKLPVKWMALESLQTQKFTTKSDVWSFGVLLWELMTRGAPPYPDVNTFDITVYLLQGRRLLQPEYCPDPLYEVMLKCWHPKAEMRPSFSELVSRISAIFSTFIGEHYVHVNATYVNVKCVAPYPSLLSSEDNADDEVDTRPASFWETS", "assay": "Western blot of c-MET phosphorylation in H1993 cells", "format": "cell-based", "conditions": "H1993, 24 h"}, "[8]": {"system": "HLF (fibroblasts from human lung)", "assay": "cytotoxicity in non-malignant cells", "format": "cell-based", "conditions": "normoxic, 72 h", "in_short": "as §2"}, "[9]": {"target": "c-MET phosphorylation in H1993 tumor tissue (Homo sapiens, UniProt P08581)", "sequence (P08581 25-1390)": "as above", "assay": "H1993 xenograft, immunohistochemistry of p-c-MET", "format": "in vivo", "conditions": "24 h, H1993 s.c. in SCID mice"}, "stability down to pH 1": {"assay": "stability down to pH 1", "format": "physicochemical", "conditions": "down to pH 1, 24 h, 37 °C; data not shown"}, "[10]": {"conditions": "RUMH, 24 h treatment, MTT, 1 % O2 or 21 % O2"}, "[11]": {"conditions": "H2228, 24 h treatment, MTT, 1 % O2 or 21 % O2"}, "[12]": {"conditions": "H1993, 24 h treatment, MTT, 1 % O2 or 21 % O2"}},
  "note": "pIC50: −log10 of the molar value. Like-named read-outs stand apart in the source and are kept apart here.",
  "data": [
    {"smiles": "Cn1c(COP(=O)(NCCBr)NCCBr)cnc1[N+](=O)[O-]", "note": "[TH-302, reference compound]", "values": [
      {"measurement": "pIC50", "setting": "[1]; Homo sapiens, 24 h", "value": "< 4.60"},
      {"measurement": "cytotoxic activity under hypoxia vs normoxia", "setting": "[1]; RUMH", "value": "significant anticancer activity under low oxygen levels"},
      {"measurement": "cytotoxic activity under hypoxia vs normoxia", "setting": "[2]", "value": "significant anticancer activity under low oxygen levels"},
      {"measurement": "pIC50", "setting": "[2]; Homo sapiens, NCI-H2228, 24 h", "value": "< 4.60"},
      {"measurement": "cytotoxic activity under hypoxia vs normoxia", "setting": "[3]", "value": "significant anticancer activity under low oxygen levels"},
      {"measurement": "pIC50", "setting": "[3]; Homo sapiens, NCI-H1993, 24 h", "value": "< 4.60"}
    ]},
    {"smiles": "C[C@@H](Oc1cc(-c2cnn(C3CCNCC3)c2)cnc1N)c1c(Cl)ccc(F)c1Cl", "note": "[crizotinib, reference compound]", "values": [
      {"measurement": "solubility", "setting": "solubility in PBS; phosphate-buffered saline", "value": "< 0.5", "unit": "mg/mL"},
      {"measurement": "pIC50", "setting": "[1]; Homo sapiens, 24 h", "value": "~4.70"},
      {"measurement": "Ki-67 expression in tumor tissue", "setting": "[4]; 50 mg/kg p.o., H1993 s.c. in SCID mice", "value": "slight impact"},
      {"measurement": "pIC50", "setting": "[3]; Homo sapiens, NCI-H1993, 24 h", "value": "~4.70"}
    ]},
    {"smiles": "C[C@@H](Oc1cc(-c2cnn(C3CCNCC3)c2)cnc1NC(=O)OCc1cnc([N+](=O)[O-])n1C)c1c(Cl)ccc(F)c1Cl", "note": "[prodrug A, (1-methyl-2-nitro-1H-imidazol-5-yl)methyl (R)-(3-(1-(2,6-dichloro-3-fluorophenyl)ethoxy)-5-(1-(piperidin-4-yl)-1H-pyrazol-4-yl)pyridin-2-yl)carbamate*1.5TFA]", "values": [
      {"measurement": "inhibition of ERK 1/2 phosphorylation signal", "setting": "ERK 1/2 phosphorylation; hypoxia (1 % O2), 5 μM", "value": "~ 60%"},
      {"measurement": "inhibition of ERK 1/2 phosphorylation signal", "setting": "ERK 1/2 phosphorylation; hypoxia (1 % O2), 10 μM", "value": "~ 80%"},
      {"measurement": "inhibition of ERK 1/2 phosphorylation signal", "setting": "ERK 1/2 phosphorylation; normoxia (21 % O2), 5 μM", "value": "< 10", "unit": "%"},
      {"measurement": "solubility", "setting": "solubility in PBS; phosphate-buffered saline (PBS), room temperature", "value": "> 20", "unit": "mg/mL"},
      {"measurement": "cytotoxic activity under hypoxia vs normoxia", "setting": "[1]; RUMH", "value": "promising hypoxia-mediated activity"},
      {"measurement": "pIC50", "setting": "[1]; [10]", "value": "< 4.60"},
      {"measurement": "release of crizotinib as main product", "setting": "[5]", "value": "about 80%"},
      {"measurement": "conversion of prodrug by nitroreductase", "setting": "[5]", "value": "complete conversion"},
      {"measurement": "lower inhibitory potential compared to crizotinib (IC50 ratio)", "setting": "ALK", "value": 42, "unit": "fold"},
      {"measurement": "cell proliferation (Ki-67) in tumor tissue", "setting": "[4]; 38.5 mg/kg i.v., single dose, H1993 s.c. in SCID mice", "value": "inhibition of cell proliferation"},
      {"measurement": "tumor histology (tumor:stroma ratio)", "setting": "[4]; 38.5 mg/kg i.v., single dose, data not shown", "value": "reduction of the tumor:stroma ratio"},
      {"measurement": "Ki-67 expression in tumor tissue", "setting": "[4]; 89.2 mg/kg p.o., H1993 s.c. in SCID mice", "value": "did not significantly change"},
      {"measurement": "lower inhibitory potential compared to crizotinib (IC50 ratio)", "setting": "c-MET", "value": 33, "unit": "fold"},
      {"measurement": "activity against non-malignant cells in comparison to free crizotinib", "setting": "[6]", "value": "distinctly reduced activity"},
      {"measurement": "stability in pure serum", "setting": "[7]", "value": "no significant degradation"},
      {"measurement": "cytotoxic activity under hypoxia vs normoxia", "setting": "[2]", "value": "similarly active"},
      {"measurement": "pIC50", "setting": "[2]; [11]", "value": "< 4.60"},
      {"measurement": "inhibition of c-MET phosphorylation", "setting": "c-MET phosphorylation; hypoxia (1 % O2), 5 μM", "value": 40, "unit": "%"},
      {"measurement": "inhibition of c-MET phosphorylation", "setting": "c-MET phosphorylation; hypoxia (1 % O2), 10 μM", "value": 70, "unit": "%"},
      {"measurement": "inhibition of c-MET phosphorylation", "setting": "c-MET phosphorylation; normoxia (21 % O2), up to 10 μM", "value": "< 10", "unit": "%"},
      {"measurement": "activity against non-malignant cells in comparison to free crizotinib", "setting": "[8]", "value": "distinctly reduced activity"},
      {"measurement": "cytotoxic activity under hypoxia vs normoxia", "setting": "[3]", "value": "promising hypoxia-mediated activity"},
      {"measurement": "pIC50", "setting": "[3]; [12]", "value": "< 4.60"},
      {"measurement": "c-MET phosphorylation in tumor tissue", "setting": "[9]; 38.5 mg/kg i.v., single dose", "value": "significant inhibition"},
      {"measurement": "level of p-c-MET in tumor tissue", "setting": "[9]; 89.2 mg/kg p.o.", "value": "did not significantly change"},
      {"measurement": "stability at low pH", "setting": "stability down to pH 1", "value": "confirmed the stability"}
    ]},
    {"smiles": "C[C@@H](Oc1cc(-c2cnn(C3CCNCC3)c2)cnc1NCc1cnc([N+](=O)[O-])n1C)c1c(Cl)ccc(F)c1Cl", "note": "[prodrug B, (R)-3-(1-(2,6-dichloro-3-fluorophenyl)ethoxy)-N-((1-methyl-2-nitro-1H-imidazol-5-yl)methyl)-5-(1-(piperidin-4-yl)-1H-pyrazol-4-yl)pyridin-2-amine *2TFA]", "values": [
      {"measurement": "IC50 cytotoxicity", "setting": "[1]; [10]", "value": "distinct anticancer activity in a range similar to crizotinib"},
      {"measurement": "release of crizotinib as main product", "setting": "[5]", "value": "no formation of crizotinib"},
      {"measurement": "conversion of prodrug by nitroreductase", "setting": "[5]", "value": "could not be activated"},
      {"measurement": "lower inhibitory potential compared to crizotinib (IC50 ratio)", "setting": "ALK", "value": "> 143", "unit": "fold"},
      {"measurement": "lower inhibitory potential compared to crizotinib (IC50 ratio)", "setting": "c-MET", "value": 64, "unit": "fold"},
      {"measurement": "IC50 cytotoxicity", "setting": "[2]; [11]", "value": "distinct anticancer activity in a range similar to crizotinib"},
      {"measurement": "IC50 cytotoxicity", "setting": "[3]; [12]", "value": "distinct anticancer activity in a range similar to crizotinib"}
    ]}
  ]
}
